# Experimental data taken from ChEMBL document CHEMBL1153735, “Synthesis and in vitro cytostatic activity of new beta-D-arabino furan[1',2':4,5]oxazolo- and arabino-pyrimidinone derivatives” (Eur J Med Chem, 2010).
# Activity calls are given as the source filed them. The rule behind the calls is not given here.
# Experiments:
# L1210 = experiment: Cytotoxicity against mouse L1210 cells after 2 days; assay type: functional, cell-based; conditions: L1210, 48 h
# Procedure, shortened: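 L1210 cells at 300,000–500,000 cells/mL were added to an equal volume of diluted compound. After 2 days at 37 °C, cells were counted with a Coulter counter. IC50 is the concentration that inhibits proliferation by 50%.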
# [1] = Cytotoxicity against human Molt4/C8 cells after 2 days; assay type: functional, cell-based; conditions: MOLT-4, 48 h
# CCRF-CEM = experiment: Cytotoxicity against human CEM cells after 2 days; assay type: functional, cell-based; conditions: for IC50: Homo sapiens, CCRF-CEM, 48 h
# Vaccinia virus = experiment: Antiviral activity against Vaccinia virus infected in human HEL cells assessed as inhibition of virus induced cytopathic effect; assay type: functional, organism-based; conditions: Orthopoxvirus vaccinia
# Human alphaherpesvirus 1 = experiment: Antiviral activity against HSV1 KOS infected in human HEL cells assessed as inhibition of virus induced cytopathic effect; assay type: functional, organism-based
# Procedure, shortened: (§1)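 Confluent monolayers in 96-well plates were infected with 100 CCID50 of virus, with 1 h adsorption before residual virus was removed. Cultures were then kept with test compound at 200, 40 or 8 μM. Cytopathic effect was scored once it was complete in untreated infected controls.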
# Human respirovirus 3 = experiment: Antiviral activity against Parainfluenza virus 3 infected in african green monkey Vero cells assessed as inhibition of virus induced cytopathic effect; assay type: functional, organism-based; procedure, shortened: as §1
# Influenza B virus = experiment: Antiviral activity against influenza B virus infected in MDCK cells assessed as inhibition of virus induced cytopathic effect; assay type: functional, organism-based
# Punta Toro virus = experiment: Antiviral activity against Punta Toro virus infected in african green monkey Vero cells assessed as inhibition of virus induced cytopathic effect; assay type: functional, organism-based; procedure, shortened: as §1
# [2] = tested on: Vesicular stomatitis virus; experiment: Antiviral activity against VSV infected in human HEL cells assessed as inhibition of virus induced cytopathic effect; assay type: functional, organism-based
# Influenza A virus [3] = experiment: Antiviral activity against influenza A H3N2 virus infected in […] cells assessed as inhibition of virus induced cytopathic effect; assay type: functional, organism-based
# Influenza A virus [4] = experiment: Antiviral activity against influenza A H1N1 virus infected in […] cells assessed as inhibition of virus induced cytopathic effect; assay type: functional, organism-based
# [5] = tested on: Mammalian orthoreovirus 1; experiment: Antiviral activity against Reovirus 1 infected in african green monkey Vero cells assessed as inhibition of virus induced cytopathic effect; assay type: functional, organism-based; procedure, shortened: as §1
# Sindbis virus = experiment: Antiviral activity against Sindbis virus infected in african green monkey Vero cells assessed as inhibition of virus induced cytopathic effect; assay type: functional, organism-based; procedure, shortened: as §1
# Feline coronavirus = experiment: Antiviral activity against Feline coronavirus infected in CRFK cells assessed as inhibition of virus induced cytopathic effect; assay type: functional, organism-based; procedure, shortened: as §1
# Human alphaherpesvirus 2 = experiment: Antiviral activity against HSV2 G infected in human HEL cells assessed as inhibition of virus induced cytopathic effect; assay type: functional, organism-based; conditions: strain G; procedure, shortened: as §1
Compound,IC50 (L1210),IC50 [1],IC50 (CCRF-CEM),also measured
CC(=O)c1cnc2n(c1=O)[C@@H]1[C@H](O2)O[C@H](CO[Si](C)(C)C(C)(C)C)[C@H]1O[Si](C)(C)C(C)(C)C,6 µM,7.9 µM,7.5 µM,
CCOC(=O)c1cnc2n(c1=O)[C@@H]1[C@H](O2)O[C@H](CO)[C@H]1O,> 500 µM,> 500 µM,> 500 µM,
C/C(N)=C1/C=NC(=O)N([C@@H]2O[C@H](CO[Si](C)(C)C(C)(C)C)[C@@H](O[Si](C)(C)C(C)(C)C)[C@@H]2O)C1=O,,18 µM,17 µM,
O=c1c2c(nc3n1[C@@H]1[C@H](O3)O[C@H](CO)[C@H]1O)CCCC2,> 500 µM,> 500 µM,> 500 µM,
CN(C)/C=N\C1=N[C@@H]2[C@H](O1)O[C@H](CO[Si](C)(C)C(C)(C)C)[C@H]2O[Si](C)(C)C(C)(C)C,254 µM,226 µM,215 µM,
CN(C)/C=N\C1=N[C@@H]2[C@H](O1)O[C@H](CO)[C@H]2O,> 500 µM,> 500 µM,> 500 µM,
CC(C)(C)[Si](C)(C)OC[C@H]1O[C@H]2Oc3nc4c(c(=O)n3[C@H]2[C@@H]1O[Si](C)(C)C(C)(C)C)CCCC4,201 µM,129 µM,126 µM,EC50 (Vaccinia virus): 45 µM; Activity (Human alphaherpesvirus 1): inactive; Activity (Human respirovirus 3): inactive; Activity (Influenza B virus): inactive; Activity (Punta Toro virus): inactive; Activity [2]: inactive; Activity (Influenza A virus [3]): inactive; Activity (Influenza A virus [4]): inactive; Activity [5]: inactive; Activity (Sindbis virus): inactive; Activity (Feline coronavirus): inactive; Activity (Human alphaherpesvirus 2): inactive; EC50 (CCRF-CEM; ccrf-cem): Not Active
CC(=O)c1c[nH]c(=O)n([C@@H]2O[C@H](CO)[C@@H](O)[C@@H]2O)c1=O,> 500 µM,> 500 µM,> 500 µM,
C/C(N)=C1/C=NC(=O)N([C@@H]2O[C@H](CO)[C@@H](O)[C@@H]2O)C1=O,211 µM,299 µM,217 µM,
O=c1[nH]c2c(c(=O)n1[C@@H]1O[C@H](CO)[C@@H](O)[C@@H]1O)CCCC2,> 500 µM,> 500 µM,> 500 µM,
CC(=O)c1cnc2n(c1=O)[C@@H]1[C@H](O2)O[C@H](CO)[C@H]1O,312 µM,380 µM,254 µM,
O=c1[nH]c(=O)n([C@@H]2O[C@H](CO)[C@@H](O)[C@@H]2O)c2c1CCCC2,> 500 µM,> 500 µM,> 500 µM,
CC(C)(C)[Si](C)(C)OC[C@H]1O[C@H]2Oc3nc(=O)c4c(n3[C@H]2[C@@H]1O[Si](C)(C)C(C)(C)C)CCCC4,229 µM,185 µM,212 µM,
Nc1ccn([C@@H]2O[C@H](CO)[C@@H](O)[C@@H]2O)c(=O)n1 [CYTARABINE],0.024 µM,,0.024 µM,
CCOC(=O)c1c[nH]c(=O)n([C@@H]2O[C@H](CO)[C@@H](O)[C@@H]2O)c1=O,> 500 µM,> 500 µM,> 500 µM,
O=c1nc2n(c3c1CCCC3)[C@@H]1[C@H](O2)O[C@H](CO)[C@H]1O,> 500 µM,> 500 µM,> 500 µM,
